ChEMBL document CHEMBL4043093, “2-Oxo-3, 4-dihydropyrimido[4, 5-d]pyrimidinyl derivatives as new irreversible pan fibroblast growth factor receptor (FGFR) inhibitors” (Eur J Med Chem, 2017)

Columns and labels:
[1] = target: Fibroblast growth factor receptor 3 (Homo sapiens, UniProt P22607); assay: Inhibition of human recombinant His-tagged FGFR3 cytoplasmic domain (399 to 806 residues) expressed in baculovirus using Tyr-4 peptide after 1 hr by FRET-based Z'-Lyte assay
[2] = target: AP2-associated protein kinase 1 (Homo sapiens) (UniProt Q2M2I8); assay: Inhibition of human wild-type AAK1 (G25 to L333 residues) expressed in Escherichia coli BL21 assessed as residual activity at 1000 nM after 30 mins by Kinomescan method relative to control
In short: (§1)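 Single-point screen at a fixed 1 µM, run within a 456-kinase DiscoveRx KINOMEscan panel. Each kinase's read-out is Percent Control, i.e. signal relative to a control without compound. Hits were scored by a Percent Control < 35 cut-off, and an S(35) selectivity score was calculated across the non-mutant kinases.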

[3] = target: Activin receptor type-2B (Homo sapiens) (UniProt Q13705); assay: Inhibition of wild-type human ACVR2B (H169 to D504 residues) expressed in Escherichia coli BL21 assessed as residual activity at 1000 nM after 30 mins by Kinomescan method relative to control; in short: as §1
[4] = target: Bone morphogenetic protein receptor type-1A (Homo sapiens) (UniProt P36894); assay: Inhibition of wild-type human partial length BMPR1A (Q214 to I532 residues) expressed in Escherichia coli BL21 assessed as residual activity at 1000 nM after 30 mins by Kinomescan method relative to control
[5] = target: Cyclin-dependent kinase-like 1 (Homo sapiens) (UniProt Q00532); assay: Inhibition of wild-type human full length CDKL1 (M1 to I358 residues) expressed in HEK293 cells assessed as residual activity at 1000 nM after 30 mins by Kinomescan method relative to control; format: cell-based; in short: as §1
[6] = target: Casein kinase I isoform gamma-3 (Homo sapiens) (UniProt Q9Y6M4); assay: Inhibition of wild-type human full length CSNK1G3 (M1 to K447 residues) expressed in Escherichia coli BL21 assessed as residual activity at 1000 nM after 30 mins by Kinomescan method relative to control; in short: as §1
[7] = target: Death-associated protein kinase 3 (Homo sapiens) (UniProt O43293); assay: Inhibition of wild-type human partial length DAPK3 (M1 to A277 residues) expressed in Escherichia coli BL21 assessed as residual activity at 1000 nM after 30 mins by Kinomescan method relative to control
[8] = target: Receptor-type tyrosine-protein kinase FLT3 (Homo sapiens) (UniProt P36888); assay: Inhibition of wild-type human partial length FLT3 (V592 to Y969 residues) expressed in Escherichia coli BL21 assessed as residual activity at 1000 nM after 30 mins by Kinomescan method relative to control
[9] = test system: Receptor-type tyrosine-protein kinase FLT3 (Homo sapiens), P36888 [R834Q]; assay: Inhibition of human partial length FLT3 R834Q mutant (V592 to Y969 residues) expressed in HEK293 cells assessed as residual activity at 1000 nM after 30 mins by Kinomescan method relative to control; format: cell-based
In short: (§2)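 KINOMEscan binding panel of 456 kinases, with the test compound at a single concentration of 1 µM. Read-out is Percent Control.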

[10] = target: Inhibitor of nuclear factor kappa-B kinase subunit epsilon (Homo sapiens) (UniProt Q14164); assay: Inhibition of wild-type human full length IKK-epsilon (M1 to V716 residues) expressed in HEK293 cells assessed as residual activity at 1000 nM after 30 mins by Kinomescan method relative to control; format: cell-based
In short: (§3)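 Single-concentration screen at 1 µM across a 456-kinase KINOMEscan panel. The read-out is Percent Control for each kinase.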

[11] = target: Leucine-rich repeat serine/threonine-protein kinase 2 (Homo sapiens) (UniProt Q5S007); assay: Inhibition of wild-type human partial length LRRK2 (H970 to E2527 residues) expressed in HEK293 cells assessed as residual activity at 1000 nM after 30 mins by Kinomescan method relative to control; format: cell-based
[12] = target: Mitogen-activated protein kinase kinase kinase 2 (Homo sapiens) (UniProt Q9Y2U5); assay: Inhibition of wild-type human partial length MAP3K2 (S315 to H619 residues) expressed in HEK293 cells assessed as residual activity at 1000 nM after 30 mins by Kinomescan method relative to control; format: cell-based
[13] = target: Dual specificity mitogen-activated protein kinase kinase 3 (Homo sapiens) (UniProt P46734); assay: Inhibition of wild-type human full length MEK3 (M1 to S318 residues) expressed in HEK293 cells assessed as residual activity at 1000 nM after 30 mins by Kinomescan method relative to control; format: cell-based; in short: as §3
[14] = target: Serine/threonine-protein kinase PAK 2 (Homo sapiens) (UniProt Q13177); assay: Inhibition of wild-type human partial length PAK2 (P151 to R525 residues) expressed in Escherichia coli BL21 assessed as residual activity at 1000 nM after 30 mins by Kinomescan method relative to control
[15] = test system: Phosphatidylinositol 4,5-bisphosphate 3-kinase catalytic subunit alpha isoform (Homo sapiens), P42336 [H1047L]; assay: Inhibition of human partial length PIK3CA H1047L mutant (R108 to N1068 residues) expressed in HEK293 cells assessed as residual activity at 1000 nM after 30 mins by Kinomescan method relative to control; format: cell-based; in short: as §2
[16] = target: Phosphatidylinositol 5-phosphate 4-kinase type-2 beta (Homo sapiens) (UniProt P78356); assay: Inhibition of wild-type human full length PIP5K2B (M1 to T416 residues) expressed in Escherichia coli BL21 assessed as residual activity at 1000 nM after 30 mins by Kinomescan method relative to control
In short: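 Single-concentration screen at 1 µM against a 456-kinase panel (KINOMEscan). Read-out is Percent Control for each kinase. Across the 403 non-mutant kinases, an S(35) selectivity score was derived as the fraction of kinases with Percent Control < 35.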

[17] = target: Interferon-induced, double-stranded RNA-activated protein kinase (Homo sapiens) (UniProt P19525); assay: Inhibition of wild-type human partial length PRKR (F247 to C551 residues) expressed in Escherichia coli BL21 assessed as residual activity at 1000 nM after 30 mins by Kinomescan method relative to control
[18] = target: Serine/threonine-protein kinase tousled-like 2 (Homo sapiens) (UniProt Q86UE8); assay: Inhibition of wild-type human partial length TLK2 (E424 to N749 residues) expressed in Escherichia coli BL21 assessed as residual activity at 1000 nM after 30 mins by Kinomescan method relative to control
[19] = target: Dual specificity protein kinase TTK (Homo sapiens) (UniProt P33981); assay: Inhibition of wild-type human partial length TTK (N505 to V798 residues) expressed in Escherichia coli BL21 assessed as residual activity at 1000 nM after 30 mins by Kinomescan method relative to control
[20] = target: Serine/threonine-protein kinase 32C (Homo sapiens) (UniProt Q86UX6); assay: Inhibition of wild-type human partial length YANK3 (M68 to G486 residues) expressed in Escherichia coli BL21 assessed as residual activity at 1000 nM after 30 mins by Kinomescan method relative to control
Serine/threonine-protein kinase 32C (Homo sapiens), sequence (Q86UX6 whole entry, the tested form may be a part): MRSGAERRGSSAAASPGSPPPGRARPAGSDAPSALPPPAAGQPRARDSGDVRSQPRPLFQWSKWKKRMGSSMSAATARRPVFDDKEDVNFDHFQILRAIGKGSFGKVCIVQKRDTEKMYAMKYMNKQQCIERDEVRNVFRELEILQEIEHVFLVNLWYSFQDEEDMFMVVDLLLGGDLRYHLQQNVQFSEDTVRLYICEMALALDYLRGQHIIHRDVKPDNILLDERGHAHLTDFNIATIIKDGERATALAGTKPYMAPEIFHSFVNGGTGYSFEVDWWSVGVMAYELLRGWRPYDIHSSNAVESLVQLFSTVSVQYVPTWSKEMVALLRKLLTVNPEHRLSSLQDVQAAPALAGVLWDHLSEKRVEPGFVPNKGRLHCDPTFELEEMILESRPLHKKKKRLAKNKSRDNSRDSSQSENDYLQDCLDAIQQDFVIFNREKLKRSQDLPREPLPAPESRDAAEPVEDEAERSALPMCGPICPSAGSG

Bone morphogenetic protein receptor type-1A (Homo sapiens), sequence (P36894 whole entry, the tested form may be a part): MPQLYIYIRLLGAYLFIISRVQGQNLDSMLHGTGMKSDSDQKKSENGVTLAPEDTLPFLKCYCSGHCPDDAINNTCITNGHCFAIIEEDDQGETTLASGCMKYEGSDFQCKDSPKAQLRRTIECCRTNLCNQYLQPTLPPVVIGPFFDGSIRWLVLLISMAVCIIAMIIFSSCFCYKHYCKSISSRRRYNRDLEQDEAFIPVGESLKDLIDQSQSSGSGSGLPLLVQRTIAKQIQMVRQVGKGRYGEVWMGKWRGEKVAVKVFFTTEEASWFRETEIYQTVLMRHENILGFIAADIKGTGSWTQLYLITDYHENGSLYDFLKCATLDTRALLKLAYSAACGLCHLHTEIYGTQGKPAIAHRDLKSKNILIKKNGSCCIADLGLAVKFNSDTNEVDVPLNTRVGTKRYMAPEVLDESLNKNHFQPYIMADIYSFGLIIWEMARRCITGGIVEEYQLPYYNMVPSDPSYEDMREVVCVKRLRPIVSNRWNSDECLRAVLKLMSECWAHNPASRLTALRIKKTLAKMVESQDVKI
Casein kinase I isoform gamma-3 (Homo sapiens), sequence (Q9Y6M4 whole entry, looked up, the tested form may be a part, canonical isoform): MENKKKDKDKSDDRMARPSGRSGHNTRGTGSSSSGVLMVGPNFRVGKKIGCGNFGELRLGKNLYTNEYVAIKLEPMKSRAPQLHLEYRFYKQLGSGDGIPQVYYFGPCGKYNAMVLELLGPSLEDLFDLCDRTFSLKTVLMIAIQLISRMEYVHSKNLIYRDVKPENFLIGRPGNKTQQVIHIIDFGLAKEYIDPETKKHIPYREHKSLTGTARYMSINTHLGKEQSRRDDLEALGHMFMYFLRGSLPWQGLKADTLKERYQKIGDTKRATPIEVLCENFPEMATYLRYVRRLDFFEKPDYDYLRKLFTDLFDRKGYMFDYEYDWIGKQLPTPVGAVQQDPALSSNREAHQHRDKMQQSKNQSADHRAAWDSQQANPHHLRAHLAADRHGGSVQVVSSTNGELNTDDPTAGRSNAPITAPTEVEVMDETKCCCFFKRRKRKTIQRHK
Dual specificity mitogen-activated protein kinase kinase 3 (Homo sapiens), sequence (P46734 whole entry, the tested form may be a part): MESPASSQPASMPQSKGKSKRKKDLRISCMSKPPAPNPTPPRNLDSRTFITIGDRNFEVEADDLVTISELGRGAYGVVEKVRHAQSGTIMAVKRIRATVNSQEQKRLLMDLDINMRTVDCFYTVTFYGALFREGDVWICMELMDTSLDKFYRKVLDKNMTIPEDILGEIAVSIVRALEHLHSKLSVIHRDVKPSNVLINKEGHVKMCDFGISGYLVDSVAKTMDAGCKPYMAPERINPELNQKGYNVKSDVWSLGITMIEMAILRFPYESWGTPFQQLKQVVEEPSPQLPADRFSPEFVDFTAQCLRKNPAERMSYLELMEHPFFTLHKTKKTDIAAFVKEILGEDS
Serine/threonine-protein kinase tousled-like 2 (Homo sapiens), sequence (Q86UE8 whole entry, looked up, the tested form may be a part): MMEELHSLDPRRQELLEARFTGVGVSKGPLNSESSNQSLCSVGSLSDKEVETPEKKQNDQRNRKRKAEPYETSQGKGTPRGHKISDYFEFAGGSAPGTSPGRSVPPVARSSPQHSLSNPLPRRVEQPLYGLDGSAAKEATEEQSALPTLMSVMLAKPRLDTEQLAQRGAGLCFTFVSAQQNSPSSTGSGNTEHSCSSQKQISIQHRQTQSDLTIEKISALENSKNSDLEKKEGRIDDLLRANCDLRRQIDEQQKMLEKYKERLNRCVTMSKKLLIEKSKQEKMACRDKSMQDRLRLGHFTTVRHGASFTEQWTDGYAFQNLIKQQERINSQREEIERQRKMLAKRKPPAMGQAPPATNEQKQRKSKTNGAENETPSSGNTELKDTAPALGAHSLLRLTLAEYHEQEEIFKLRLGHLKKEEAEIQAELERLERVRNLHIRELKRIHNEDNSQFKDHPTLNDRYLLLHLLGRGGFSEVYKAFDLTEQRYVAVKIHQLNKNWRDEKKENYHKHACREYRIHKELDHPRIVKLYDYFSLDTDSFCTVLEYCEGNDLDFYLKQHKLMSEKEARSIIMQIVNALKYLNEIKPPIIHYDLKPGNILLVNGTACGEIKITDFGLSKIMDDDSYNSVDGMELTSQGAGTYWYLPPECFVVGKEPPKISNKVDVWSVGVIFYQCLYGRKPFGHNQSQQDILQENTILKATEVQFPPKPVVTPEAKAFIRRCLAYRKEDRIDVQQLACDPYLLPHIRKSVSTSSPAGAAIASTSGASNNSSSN
Death-associated protein kinase 3 (Homo sapiens), sequence (O43293 whole entry, looked up, the tested form may be a part): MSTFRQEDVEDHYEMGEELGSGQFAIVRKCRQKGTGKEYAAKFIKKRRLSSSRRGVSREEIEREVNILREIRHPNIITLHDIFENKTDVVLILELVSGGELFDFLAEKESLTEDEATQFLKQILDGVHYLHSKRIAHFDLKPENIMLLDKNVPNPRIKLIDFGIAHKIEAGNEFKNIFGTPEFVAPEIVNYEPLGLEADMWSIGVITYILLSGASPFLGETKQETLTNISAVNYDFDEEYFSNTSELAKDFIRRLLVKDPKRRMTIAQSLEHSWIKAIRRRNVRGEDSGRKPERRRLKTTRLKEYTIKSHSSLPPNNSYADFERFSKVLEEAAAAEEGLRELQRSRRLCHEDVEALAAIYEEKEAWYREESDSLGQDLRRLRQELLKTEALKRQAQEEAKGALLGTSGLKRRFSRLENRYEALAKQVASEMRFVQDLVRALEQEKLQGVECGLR
Fibroblast growth factor receptor 3, sequence (P22607 whole entry, the tested form may be a part): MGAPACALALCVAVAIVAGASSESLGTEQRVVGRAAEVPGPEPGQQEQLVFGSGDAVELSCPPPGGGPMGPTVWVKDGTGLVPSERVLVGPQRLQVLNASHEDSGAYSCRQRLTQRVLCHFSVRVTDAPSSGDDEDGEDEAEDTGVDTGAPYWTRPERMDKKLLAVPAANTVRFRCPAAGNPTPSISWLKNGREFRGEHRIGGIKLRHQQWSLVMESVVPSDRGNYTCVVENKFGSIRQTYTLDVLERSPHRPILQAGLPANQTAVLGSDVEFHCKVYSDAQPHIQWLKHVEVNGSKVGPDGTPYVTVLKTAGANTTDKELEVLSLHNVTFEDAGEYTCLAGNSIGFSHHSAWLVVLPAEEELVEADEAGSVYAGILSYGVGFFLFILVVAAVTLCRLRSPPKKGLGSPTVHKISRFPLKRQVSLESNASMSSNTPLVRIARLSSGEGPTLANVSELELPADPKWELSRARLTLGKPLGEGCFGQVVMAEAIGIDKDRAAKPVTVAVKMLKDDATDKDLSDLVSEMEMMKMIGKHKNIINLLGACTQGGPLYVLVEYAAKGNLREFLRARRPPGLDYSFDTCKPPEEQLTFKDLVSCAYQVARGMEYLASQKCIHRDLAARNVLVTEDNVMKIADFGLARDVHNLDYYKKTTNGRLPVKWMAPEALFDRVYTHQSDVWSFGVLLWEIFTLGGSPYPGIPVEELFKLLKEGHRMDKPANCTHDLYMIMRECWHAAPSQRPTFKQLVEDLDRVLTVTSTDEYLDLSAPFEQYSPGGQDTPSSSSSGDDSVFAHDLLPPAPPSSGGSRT
Inhibitor of nuclear factor kappa-B kinase subunit epsilon (Homo sapiens), sequence (Q14164 whole entry, the tested form may be a part): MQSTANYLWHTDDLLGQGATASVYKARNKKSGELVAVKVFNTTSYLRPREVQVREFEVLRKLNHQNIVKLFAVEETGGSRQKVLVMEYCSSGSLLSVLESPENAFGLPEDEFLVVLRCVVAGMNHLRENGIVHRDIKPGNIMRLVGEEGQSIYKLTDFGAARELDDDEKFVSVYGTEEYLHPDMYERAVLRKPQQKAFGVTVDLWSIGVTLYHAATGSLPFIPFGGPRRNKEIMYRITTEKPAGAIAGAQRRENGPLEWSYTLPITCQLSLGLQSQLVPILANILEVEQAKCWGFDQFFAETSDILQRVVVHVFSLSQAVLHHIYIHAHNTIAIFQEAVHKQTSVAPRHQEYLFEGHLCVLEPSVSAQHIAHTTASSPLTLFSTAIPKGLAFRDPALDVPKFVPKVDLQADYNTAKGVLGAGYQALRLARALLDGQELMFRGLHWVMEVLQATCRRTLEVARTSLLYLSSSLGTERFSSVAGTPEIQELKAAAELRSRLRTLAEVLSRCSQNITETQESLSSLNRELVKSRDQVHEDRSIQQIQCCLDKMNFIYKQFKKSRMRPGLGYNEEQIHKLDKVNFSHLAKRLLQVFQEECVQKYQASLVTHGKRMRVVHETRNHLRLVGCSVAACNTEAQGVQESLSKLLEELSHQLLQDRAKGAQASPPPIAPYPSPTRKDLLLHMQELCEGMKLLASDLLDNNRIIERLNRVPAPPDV
Phosphatidylinositol 5-phosphate 4-kinase type-2 beta (Homo sapiens), sequence (P78356 whole entry, the tested form may be a part): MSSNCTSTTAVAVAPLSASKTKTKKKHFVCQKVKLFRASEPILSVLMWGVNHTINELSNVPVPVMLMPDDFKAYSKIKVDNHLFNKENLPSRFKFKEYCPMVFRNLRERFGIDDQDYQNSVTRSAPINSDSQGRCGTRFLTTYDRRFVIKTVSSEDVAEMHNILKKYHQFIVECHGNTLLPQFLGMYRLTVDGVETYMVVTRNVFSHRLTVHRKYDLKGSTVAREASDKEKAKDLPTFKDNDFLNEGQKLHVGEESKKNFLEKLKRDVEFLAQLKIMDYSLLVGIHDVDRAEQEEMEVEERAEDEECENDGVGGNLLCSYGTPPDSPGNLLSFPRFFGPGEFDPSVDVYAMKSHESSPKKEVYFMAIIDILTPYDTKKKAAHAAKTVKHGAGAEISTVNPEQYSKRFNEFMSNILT

Question: With `COc1cc(OC)c(Cl)c(N2Cc3cnc(Nc4ccc(F)cc4)nc3N(C3CCN(C(=O)/C=C/CN(C)C)CC3)C2=O)c1Cl` as the molecule, how does the IC50 [1] read?
Answer: The IC50 was 5.07 nM.

Question: And the Activity [2]?
Answer: Its Activity is 100%.

Question: And the Activity [3]?
Answer: The Activity was 98%.

Question: What about the Activity [4] of the same molecule?
Answer: The Activity was 100%.

Question: And the Activity [5]?
Answer: Its Activity is 96%.

Question: What about the Activity [6] of the same molecule?
Answer: The Activity was 100%.

Question: What about the Activity [7] of the same molecule?
Answer: The Activity was 100%.

Question: What about the Activity [8] of the same molecule?
Answer: Its Activity is 96%.

Question: And the Activity [9]?
Answer: Its Activity is 96%.

Question: What about the Activity [10] of the same molecule?
Answer: The Activity was 100%.

Question: And the Activity [11]?
Answer: The Activity was 100%.

Question: What about the Activity [12] of the same molecule?
Answer: Its Activity is 0.8%.

Question: And the Activity [13]?
Answer: Its Activity is 90%.

Question: And the Activity [14]?
Answer: Its Activity is 100%.

Question: What about the Activity [15] of the same molecule?
Answer: The Activity was 100%.

Question: And the Activity [16]?
Answer: Its Activity is 100%.

Question: And the Activity [17]?
Answer: Its Activity is 76%.

Question: And the Activity [18]?
Answer: Its Activity is 96%.

Question: And the Activity [19]?
Answer: The Activity was 86%.

Question: What about the Activity [20] of the same molecule?
Answer: The Activity was 90%.
